This is an account of results in ChEMBL document CHEMBL4304739, “Discovery of 3-(Indol-5-yl)-indazole Derivatives as Novel Myeloid Differentiation Protein 2/Toll-like Receptor 4 Antagonists for Treatment of Acute Lung Injury” (J Med Chem, 2019).

Calls of active or inactive are those of the source. No cut-off for these calls is given here.

For series [1], the target named is Tyrosine-protein kinase ZAP-70 (Homo sapiens) (UniProt P43403). In words: Inhibition of wild-type human partial length ZAP70 (D20 to G299 residues) expressed in mammalian expression system at 1 uM by Kinomescan method. Summed up:
(§1)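 Single-concentration screen at 1 μM on the KINOMEscan panel (98 kinases), run by the platform provider. Results are given as percent of control: % Ctrl = [(test signal − positive control signal)/(negative control signal − positive control signal)] × 100. DMSO serves as negative control (100% Ctrl) and a control compound as positive control (0% Ctrl). Lower values mean stronger binding hits.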

For series [2], the target named is NUAK family SNF1-like kinase 2 (Homo sapiens) (UniProt Q9H093). Kind of series: Inhibition of wild-type human partial length SNARK (P22 to A333 residues) expressed in mammalian expression system at 1 uM by Kinomescan method. Summed up: as §1
Chain of NUAK family SNF1-like kinase 2 (Homo sapiens) (Q9H093 whole entry, the tested form may be a part): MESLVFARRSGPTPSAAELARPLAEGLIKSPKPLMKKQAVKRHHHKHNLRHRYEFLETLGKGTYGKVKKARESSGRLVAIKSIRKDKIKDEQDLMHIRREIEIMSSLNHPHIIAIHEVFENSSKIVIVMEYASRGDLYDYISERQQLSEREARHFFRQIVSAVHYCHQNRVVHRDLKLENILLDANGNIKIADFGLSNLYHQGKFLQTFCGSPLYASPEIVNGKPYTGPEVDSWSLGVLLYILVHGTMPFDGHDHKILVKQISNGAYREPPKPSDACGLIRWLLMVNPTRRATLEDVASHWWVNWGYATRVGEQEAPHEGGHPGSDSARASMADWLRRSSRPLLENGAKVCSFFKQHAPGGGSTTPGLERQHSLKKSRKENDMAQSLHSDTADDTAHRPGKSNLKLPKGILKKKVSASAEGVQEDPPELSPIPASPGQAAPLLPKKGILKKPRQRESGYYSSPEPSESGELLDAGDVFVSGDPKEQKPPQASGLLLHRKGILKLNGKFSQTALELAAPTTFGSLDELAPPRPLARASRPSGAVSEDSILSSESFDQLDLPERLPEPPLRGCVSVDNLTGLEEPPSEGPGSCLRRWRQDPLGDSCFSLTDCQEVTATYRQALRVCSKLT
In series [3] the target is Cyclin-dependent kinase 7 (Homo sapiens) (UniProt P50613). In words: Inhibition of wild-type human full length CDK7 (M1 to L344 residues) expressed in mammalian expression system at 1 uM by Kinomescan method. Summed up: (§2)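 KINOMEscan competition binding screen at 1 μM compound. Results reported as % of control = (test − positive control)/(DMSO negative control − positive control) × 100, where lower values mean stronger hits.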

In series [4] the test system is Peritoneal macrophage. Kind of series: Cytotoxicity against ICR mouse peritoneal macrophages assessed as reduction in cell viability at 10 uM measured after 24 hrs by MTT assay. In kind it is cell-based. In outline: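 Peritoneal macrophages from ICR mice, 2.0×10^4 cells/well in DMEM with 10% FBS. Cells exposed to compound for 24 h, then MTT (5 mg/ml in 0.9% NaCl) added for 4 h at 37 °C in 5% CO2. Absorbance read at 490 nm; final DMSO 0.1%.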
(Tetrazolium dyes change colour on reduction, which living cells bring about.)

The target in series [5] is Dual specificity tyrosine-phosphorylation-regulated kinase 1B (Homo sapiens) (UniProt Q9Y463). In words: Inhibition of wild-type human full length DYRK1B (M1 to S629 residues) expressed in bacterial expression system at 1 uM by Kinomescan method. In outline: as §2
The subject of series [6] is Tyrosine-protein kinase ABL1 (Homo sapiens), P00519 [T315I]. In words: Inhibition of human phosphorylated ABL1 T315I mutant (S229 to K512 residues) expressed in mammalian expression system at 1 uM by Kinomescan method. In outline:
as §2

For series [7], the target named is Phosphatidylinositol 4,5-bisphosphate 3-kinase catalytic subunit gamma isoform (Homo sapiens) (UniProt P48736). Kind of series: Inhibition of wild-type human partial length PIK3CG (S144 to A1102 residues) expressed in mammalian expression system at 1 uM by Kinomescan method. In outline: (§3)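 Binding-competition screen on the KINOMEscan platform, run by the provider, with the test compound at 1 μM. Readout is percent of control: (test signal − positive control signal)/(negative control signal − positive control signal) × 100. The DMSO negative control is set as 100% Ctrl and a control compound as 0% Ctrl. Lower values mean stronger hits.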
Chain of Phosphatidylinositol 4,5-bisphosphate 3-kinase catalytic subunit gamma isoform (Homo sapiens) (P48736 whole entry, looked up, the tested form may be a part, canonical isoform): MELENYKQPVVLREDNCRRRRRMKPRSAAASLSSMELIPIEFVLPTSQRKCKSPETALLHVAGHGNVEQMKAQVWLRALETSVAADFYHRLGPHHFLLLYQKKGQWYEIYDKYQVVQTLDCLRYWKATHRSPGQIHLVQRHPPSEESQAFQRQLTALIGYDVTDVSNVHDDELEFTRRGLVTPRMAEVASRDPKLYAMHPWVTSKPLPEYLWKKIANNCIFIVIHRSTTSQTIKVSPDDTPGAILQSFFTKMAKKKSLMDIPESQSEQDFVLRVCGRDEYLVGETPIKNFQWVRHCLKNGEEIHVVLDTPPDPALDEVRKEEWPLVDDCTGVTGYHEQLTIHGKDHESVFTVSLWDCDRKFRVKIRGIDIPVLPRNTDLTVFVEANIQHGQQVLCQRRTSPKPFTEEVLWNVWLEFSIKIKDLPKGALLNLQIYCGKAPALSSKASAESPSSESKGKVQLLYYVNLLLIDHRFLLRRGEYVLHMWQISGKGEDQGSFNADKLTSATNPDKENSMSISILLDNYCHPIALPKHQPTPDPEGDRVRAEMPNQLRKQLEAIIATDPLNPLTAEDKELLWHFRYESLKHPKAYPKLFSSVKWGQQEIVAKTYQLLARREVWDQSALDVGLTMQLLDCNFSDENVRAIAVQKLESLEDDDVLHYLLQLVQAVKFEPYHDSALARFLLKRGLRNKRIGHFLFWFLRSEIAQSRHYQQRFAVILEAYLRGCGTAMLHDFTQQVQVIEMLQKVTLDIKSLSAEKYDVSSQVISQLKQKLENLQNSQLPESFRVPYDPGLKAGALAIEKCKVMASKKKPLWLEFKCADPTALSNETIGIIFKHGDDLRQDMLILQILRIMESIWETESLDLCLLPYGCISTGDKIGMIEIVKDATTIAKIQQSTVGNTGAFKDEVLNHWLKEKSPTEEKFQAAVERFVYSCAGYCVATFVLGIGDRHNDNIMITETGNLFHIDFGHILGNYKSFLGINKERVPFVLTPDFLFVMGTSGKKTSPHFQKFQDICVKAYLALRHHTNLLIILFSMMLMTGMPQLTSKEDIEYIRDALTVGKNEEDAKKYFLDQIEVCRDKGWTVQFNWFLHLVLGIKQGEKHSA

The target of series [8] is Cyclin-dependent kinase 3 (Homo sapiens) (UniProt Q00526). In words: Inhibition of wild-type human full length CDK3 (M1 to H305 residues) expressed in bacterial expression system at 1 uM by Kinomescan method. In outline: as §2
Chain of Cyclin-dependent kinase 3 (Homo sapiens) (Q00526 whole entry, looked up, the tested form may be a part): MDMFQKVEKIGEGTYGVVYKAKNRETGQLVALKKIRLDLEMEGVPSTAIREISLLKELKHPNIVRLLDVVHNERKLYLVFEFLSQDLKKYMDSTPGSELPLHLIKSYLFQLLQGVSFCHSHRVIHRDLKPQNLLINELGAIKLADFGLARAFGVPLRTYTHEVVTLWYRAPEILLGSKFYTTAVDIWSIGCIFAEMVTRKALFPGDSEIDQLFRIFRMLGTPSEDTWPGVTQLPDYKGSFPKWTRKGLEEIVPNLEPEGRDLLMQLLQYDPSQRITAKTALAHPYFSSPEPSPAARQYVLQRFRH
For series [9], the target named is Serine/threonine-protein kinase Chk1 (Homo sapiens) (UniProt O14757). In words: Inhibition of wild-type human partial length CHEK1 (M1 to G289 residues) expressed in bacterial expression system at 1 uM by Kinomescan method. Summed up:
as §3

Series [10] has as its target Toll-like receptor 4 (Homo sapiens, UniProt O00206). Kind of series: Inhibition of HA-tagged/FLAG-tagged TLR4 (unknown origin) homodimerization expressed in HEK293T cells by co-immunoprecipitation method. It is filed as cell-based. In outline:
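HEK293T cells co-transfected with HA- and Flag-tagged TLR4 plasmids. Compound at various concentrations or vehicle added 6 h after transfection. Lysates immunoprecipitated with protein A/G agarose and detected by immunoblot with anti-HA and anti-Flag antibodies.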

Series [11] addresses Tyrosine-protein kinase ABL1 (Homo sapiens) (UniProt P00519). Kind of series: Inhibition of wild-type human phosphorylated ABL1 (S229 to K512 residues) expressed in mammalian expression system at 1 uM by Kinomescan method. In outline: as §1
Series [12] concerns Mus musculus. Kind of series: Antiinflammatory activity in LPS-induced C57BL/6 mouse model of acute lung injury assessed as appearance of normal pulmonary lobule structure at 5 to 10 mg/kg, iv pretreated for 15 mins followed by LPS stimulation and measured after 6 hrs by H and E staining-based microscopic analysis. It is filed as functional, organism-based. Summed up:
(§4)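 Male C57BL/6 mice (18−22 g; n=8 per group). Compound in 0.1% CMC-Na given by tail vein injection 15 min before intraperitoneal LPS (20 mg/kg); controls received saline. Mice were sacrificed 6 h after LPS, and serum and lung tissue were collected.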

The target in series [13] is MAP kinase-interacting serine/threonine-protein kinase 1 (Homo sapiens) (UniProt Q9BUB5). Kind of series: Inhibition of wild-type human full length MKNK1 (M1 to L424 residues) expressed in mammalian expression system at 1 uM by Kinomescan method. Summed up: as §2
Series [14] has as its target Insulin-like growth factor 1 receptor (Homo sapiens) (UniProt P08069). Kind of series: Inhibition of wild-type human partial length IGF1R (L972 to D1294 residues) expressed in bacterial expression system at 1 uM by Kinomescan method. In outline: as §3
Series [15] has as its target Casein kinase I isoform gamma-1 (Homo sapiens) (UniProt Q9HCP0). Kind of series: Inhibition of wild-type human partial length CSNK1G1 (T15 to S353 residues) expressed in bacterial expression system at 1 uM by Kinomescan method. In outline: as §3
Series [16] has as its target Receptor tyrosine-protein kinase erbB-4 (Homo sapiens) (UniProt Q15303). In words: Inhibition of wild-type human partial length ERBB4 (L690 to K994 residues) expressed in bacterial expression system at 1 uM by Kinomescan method. Summed up: as §3
The test system of series [17] is Mus musculus. In words: Antiinflammatory activity in LPS-induced C57BL/6 mouse model of acute lung injury assessed as reduction in IL6 mRNA level at 10 mg/kg, iv pretreated for 15 mins followed by LPS stimulation and measured after 6 hrs by SYBR green staining-based qRT-PCR analysis. In kind it is functional, organism-based. In outline:
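Total lung RNA extracted, with DNase I removal of residual DNA. Quantitative PCR with mouse gene primers; each gene normalized to β-actin. C57BL/6 mice given compound iv 15 min before intraperitoneal LPS (20 mg/kg) and killed at 6 h.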
A general note: Real-time PCR tracks product formation cycle by cycle.

Series [18] addresses Cyclin-dependent kinase 9 (Homo sapiens) (UniProt P50750). In words: Inhibition of wild-type human full length CDK9 (M1 to F372 residues) expressed in bacterial expression system at 1 uM by Kinomescan method. In outline:
as §2

For series [19], the system named is Mus musculus. In words: Antiinflammatory activity in LPS-induced C57BL/6 mouse model of acute lung injury assessed as reduction in lung injury score at 5 to 10 mg/kg, iv pretreated for 15 mins followed by LPS stimulation and measured after 6 hrs. It is filed as functional, organism-based. Summed up: as §4
The target in series [20] is 3-phosphoinositide-dependent protein kinase 1 (Homo sapiens) (UniProt O15530). Kind of series: Inhibition of wild-type human full length PDPK1 (M1 to Q556 residues) expressed in bacterial expression system at 1 uM by Kinomescan method. In outline: as §2
Series [21] deals with RAF proto-oncogene serine/threonine-protein kinase (Homo sapiens) (UniProt P04049). In words: Inhibition of wild-type human partial length RAF1 (I330 to T640 residues) expressed in bacterial expression system at 1 uM by Kinomescan method. In outline: as §3
Chain of RAF proto-oncogene serine/threonine-protein kinase (Homo sapiens) (P04049 whole entry, the tested form may be a part): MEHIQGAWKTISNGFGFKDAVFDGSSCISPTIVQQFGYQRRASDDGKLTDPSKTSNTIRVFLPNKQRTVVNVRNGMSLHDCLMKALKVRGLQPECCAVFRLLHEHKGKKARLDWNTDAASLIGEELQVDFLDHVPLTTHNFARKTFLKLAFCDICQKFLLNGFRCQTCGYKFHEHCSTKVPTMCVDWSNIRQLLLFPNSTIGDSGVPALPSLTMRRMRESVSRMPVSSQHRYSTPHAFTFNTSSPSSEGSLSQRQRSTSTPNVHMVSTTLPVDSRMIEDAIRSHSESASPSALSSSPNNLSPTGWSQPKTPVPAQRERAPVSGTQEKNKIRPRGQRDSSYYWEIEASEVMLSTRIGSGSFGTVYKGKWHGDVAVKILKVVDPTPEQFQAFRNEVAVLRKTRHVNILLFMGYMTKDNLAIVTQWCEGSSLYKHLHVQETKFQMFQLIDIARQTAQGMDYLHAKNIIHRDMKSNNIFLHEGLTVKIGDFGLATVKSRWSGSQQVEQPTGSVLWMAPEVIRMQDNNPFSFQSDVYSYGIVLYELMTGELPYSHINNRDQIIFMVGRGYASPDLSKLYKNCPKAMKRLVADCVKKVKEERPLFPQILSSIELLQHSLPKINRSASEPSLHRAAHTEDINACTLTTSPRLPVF

Chain of Cyclin-dependent kinase 9 (Homo sapiens) (P50750 whole entry, the tested form may be a part): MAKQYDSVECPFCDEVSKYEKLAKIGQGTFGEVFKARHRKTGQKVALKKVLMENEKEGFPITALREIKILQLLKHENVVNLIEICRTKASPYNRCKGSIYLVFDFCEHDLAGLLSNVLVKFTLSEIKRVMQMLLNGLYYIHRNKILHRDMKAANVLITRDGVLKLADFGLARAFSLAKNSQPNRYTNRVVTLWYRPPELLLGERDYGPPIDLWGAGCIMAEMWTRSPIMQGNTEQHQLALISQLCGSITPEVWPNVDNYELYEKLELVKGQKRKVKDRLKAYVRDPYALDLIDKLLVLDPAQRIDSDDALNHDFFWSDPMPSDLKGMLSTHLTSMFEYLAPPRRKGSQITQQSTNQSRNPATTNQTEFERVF
Chain of Casein kinase I isoform gamma-1 (Homo sapiens) (Q9HCP0 whole entry, looked up, the tested form may be a part, canonical isoform): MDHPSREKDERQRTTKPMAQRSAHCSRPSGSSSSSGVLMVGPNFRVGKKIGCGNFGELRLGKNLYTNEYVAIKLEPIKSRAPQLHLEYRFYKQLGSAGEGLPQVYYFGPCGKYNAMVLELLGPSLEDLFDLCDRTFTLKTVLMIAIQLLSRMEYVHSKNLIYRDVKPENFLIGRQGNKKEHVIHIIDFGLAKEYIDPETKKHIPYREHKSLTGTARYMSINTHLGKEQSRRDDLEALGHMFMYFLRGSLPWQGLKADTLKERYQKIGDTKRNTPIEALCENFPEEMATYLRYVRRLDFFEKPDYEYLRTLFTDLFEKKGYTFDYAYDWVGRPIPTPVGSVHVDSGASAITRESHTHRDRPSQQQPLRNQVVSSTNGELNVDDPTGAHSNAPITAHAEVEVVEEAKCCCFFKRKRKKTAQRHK
Chain of Insulin-like growth factor 1 receptor (Homo sapiens) (P08069 31-736 limits assumed): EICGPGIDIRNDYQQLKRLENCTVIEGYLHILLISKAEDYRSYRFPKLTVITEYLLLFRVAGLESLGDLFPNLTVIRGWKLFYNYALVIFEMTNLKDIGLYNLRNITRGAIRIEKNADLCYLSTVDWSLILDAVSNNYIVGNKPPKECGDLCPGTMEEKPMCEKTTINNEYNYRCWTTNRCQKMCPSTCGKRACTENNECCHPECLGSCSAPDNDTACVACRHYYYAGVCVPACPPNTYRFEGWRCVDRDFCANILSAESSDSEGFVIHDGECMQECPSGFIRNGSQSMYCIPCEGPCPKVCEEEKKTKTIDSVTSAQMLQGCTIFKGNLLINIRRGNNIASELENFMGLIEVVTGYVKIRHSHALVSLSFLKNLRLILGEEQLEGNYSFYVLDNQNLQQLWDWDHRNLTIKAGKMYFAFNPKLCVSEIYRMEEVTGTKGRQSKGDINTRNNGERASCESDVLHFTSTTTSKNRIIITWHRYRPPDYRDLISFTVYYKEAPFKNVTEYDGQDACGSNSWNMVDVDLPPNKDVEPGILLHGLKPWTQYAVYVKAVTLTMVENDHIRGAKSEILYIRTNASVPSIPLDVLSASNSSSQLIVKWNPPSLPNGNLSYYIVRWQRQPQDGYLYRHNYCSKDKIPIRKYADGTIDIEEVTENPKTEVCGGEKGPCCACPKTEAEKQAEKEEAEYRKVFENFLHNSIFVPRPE
Chain of Insulin-like growth factor 1 receptor (Homo sapiens) (P08069 741-1367 limits assumed): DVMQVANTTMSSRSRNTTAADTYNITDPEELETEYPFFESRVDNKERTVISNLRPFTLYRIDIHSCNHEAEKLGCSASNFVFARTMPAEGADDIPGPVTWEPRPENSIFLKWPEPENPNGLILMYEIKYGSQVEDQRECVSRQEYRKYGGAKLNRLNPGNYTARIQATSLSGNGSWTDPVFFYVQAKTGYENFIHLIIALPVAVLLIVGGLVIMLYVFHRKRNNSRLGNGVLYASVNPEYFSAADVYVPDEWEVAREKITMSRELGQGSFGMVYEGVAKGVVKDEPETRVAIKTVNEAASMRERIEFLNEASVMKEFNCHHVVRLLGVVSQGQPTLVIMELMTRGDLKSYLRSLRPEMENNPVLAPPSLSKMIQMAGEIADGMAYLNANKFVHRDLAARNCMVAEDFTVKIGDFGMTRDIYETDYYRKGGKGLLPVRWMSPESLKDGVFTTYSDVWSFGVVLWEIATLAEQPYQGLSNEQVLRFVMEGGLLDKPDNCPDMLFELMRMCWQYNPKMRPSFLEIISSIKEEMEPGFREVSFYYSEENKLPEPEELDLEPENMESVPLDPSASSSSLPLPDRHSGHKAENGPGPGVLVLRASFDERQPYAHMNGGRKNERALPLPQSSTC

Consider `O=C(Nc1ccc2[nH]nc(-c3ccc4[nH]ccc4c3)c2c1)c1c(Cl)cccc1Cl`, for which the inhibition result in series [1], in series [2], in series [3], in series [5], in series [6] and in series [7] was “inactive” each time. Besides, the inhibition entry in series [8], in series [9], in series [11], in series [13], in series [14] and in series [15] was “inactive” throughout. For the same compound, the inhibition entry in series [16], in series [18], in series [20] and in [21] was “inactive” throughout. For the same compound, the Activity result in [4] is “Non-Toxic”. Further, the inhibition result in series [10] was “Active”. Also, the outcome in series [12], in series [17] and in series [19] was Active.
